The record followed here is ChEMBL document CHEMBL3580617, “Discovery of Benzimidazole CYP11B2 Inhibitors with in Vivo Activity in Rhesus Monkeys” (ACS Med Chem Lett, 2015).

Series [1] deals with Rhesus monkey. The series can be described thus: Increase in 11-deoxycortisol levels in low sodium diet fed rhesus monkey up to 0.3 mg/kg, iv followed by 0.3 mg/kg ACTH dosing and measured 30 mins to 180 mins post ACTH administration by UPLC coupled with tandem mass spectrometry. The class given is functional, organism-based. The conditions noted are these: Macaca mulatta. Summed up:
(§1)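 Anesthetized rhesus monkeys were given i.v. doses from 0.001 to 0.3 mg/kg. Plasma aldosterone and 11-deoxycortisol were quantified by LC-MS at time points up to 180 min postdose, and AUCs were determined for each. Plasma drug was measured at 90 min postdose. Free (unbound) concentrations were calculated from the measured fraction unbound in rhesus plasma.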

For series [2], the system named is Rhesus monkey. The series can be described thus: Reduction in aldosterone levels in low sodium diet fed rhesus monkey at 0.01 to 0.3 mg/kg, iv followed by 0.3 mg/kg ACTH dosing and measured 30 mins to 180 mins post ACTH administration by UPLC coupled with tandem mass spectrometry. The class given is functional, organism-based. To be noted: Macaca mulatta; 0.001 to 0.3 mg/kg; in the assay text read “0.001 to 0.3 mg/kg” for “0.01 to 0.3 mg/kg”. Summed up: as §1

The subject of series [3] is Rhesus monkey. The series can be described thus: Reduction in aldosterone levels in low sodium diet fed rhesus monkey at 0.3 mg/kg, iv followed by 0.3 mg/kg ACTH dosing and measured 30 mins to 180 mins post ACTH administration by UPLC coupled with tandem mass spectrometry. The class given is functional. To be noted: Macaca mulatta. Summed up: as §1
A short description of series [4]: (§2) Inhibition of rhesus monkey CYP11B2 expressed in V79 cells incubated for 1 hr before 11-deoxycorticosterone substrate addition by HTRF-based assay. In kind it is cell-based, Macaca mulatta. (In TR-FRET formats the signal depends on donor and acceptor labels being close together.)
In series [5] the test system is Rhesus monkey. Briefly: […] in 11-deoxycortisol levels in low sodium diet fed rhesus monkey at free plasma concentration up to 27 nM dosed at 0.01 to 0.3 mg/kg, iv followed by 0.3 mg/kg ACTH dosing and measured 90 mins post ACTH administration by UPLC coupled with tandem mass spectrometry. In kind it is functional, organism-based. The conditions noted are these: Macaca mulatta. Summed up: as §1

The test system of series [6] is Rhesus monkey. The series can be described thus: In-vivo inhibition of CYP11B1 in low sodium diet fed rhesus monkey at free plasma concentration up to 27 nM dosed at 0.01 to 0.3 mg/kg, iv followed by 0.3 mg/kg ACTH dosing and measured 90 mins post ACTH administration by UPLC coupled with tandem mass spectrometry. To be noted: Macaca mulatta. In kind it is functional, organism-based. Summed up: as §1

Another series deals with Cytochrome P450 2C9 (Homo sapiens, UniProt P11712). The series can be described thus: Inhibition of CYP2C9 (unknown origin). In kind it is ADME.
Sequence of Cytochrome P450 2C9 (P11712 whole entry): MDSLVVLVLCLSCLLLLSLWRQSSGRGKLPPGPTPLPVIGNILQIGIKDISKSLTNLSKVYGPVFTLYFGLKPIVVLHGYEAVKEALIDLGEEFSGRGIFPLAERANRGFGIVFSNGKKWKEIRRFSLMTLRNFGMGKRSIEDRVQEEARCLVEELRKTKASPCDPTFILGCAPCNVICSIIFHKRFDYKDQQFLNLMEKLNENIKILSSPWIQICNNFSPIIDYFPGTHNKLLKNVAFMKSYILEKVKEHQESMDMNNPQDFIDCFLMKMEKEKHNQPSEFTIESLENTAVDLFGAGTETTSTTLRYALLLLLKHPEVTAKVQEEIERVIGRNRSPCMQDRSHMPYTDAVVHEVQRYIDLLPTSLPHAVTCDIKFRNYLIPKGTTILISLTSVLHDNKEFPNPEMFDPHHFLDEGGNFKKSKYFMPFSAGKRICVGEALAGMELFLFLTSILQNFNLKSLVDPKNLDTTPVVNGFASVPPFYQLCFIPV
For series [7], the system named is Rhesus monkey. The series can be described thus: Reduction in aldosterone levels in low sodium diet fed rhesus monkey assessed as free plasma concentration causing reduction in aldosterone at 0.3 mg/kg, iv followed by 0.3 mg/kg ACTH dosing and measured 90 mins post ACTH administration by UPLC coupled with tandem mass spectrometry. The class given is functional, Macaca mulatta. Summed up: as §1

For series [8], the system named is Rhesus monkey. The series can be described thus: Reduction in aldosterone levels in low sodium diet fed rhesus monkey assessed as free plasma concentration causing reduction in aldosterone at 0.01 mg/kg, iv followed by 0.3 mg/kg ACTH dosing and measured 90 mins post ACTH administration by UPLC coupled with tandem mass spectrometry. In kind it is functional, Macaca mulatta. Summed up:
as §1

The nature of series [9]: Inhibition of rhesus monkey CYP11B1. On the set-up: species or system Macaca mulatta.
In series [10] the target is Sodium channel protein type 5 subunit alpha (Homo sapiens, UniProt Q14524). Briefly: Block of Nav1.5 ion channel in functional assay (unknown origin).
Sequence of Sodium channel protein type 5 subunit alpha (Q14524 whole entry): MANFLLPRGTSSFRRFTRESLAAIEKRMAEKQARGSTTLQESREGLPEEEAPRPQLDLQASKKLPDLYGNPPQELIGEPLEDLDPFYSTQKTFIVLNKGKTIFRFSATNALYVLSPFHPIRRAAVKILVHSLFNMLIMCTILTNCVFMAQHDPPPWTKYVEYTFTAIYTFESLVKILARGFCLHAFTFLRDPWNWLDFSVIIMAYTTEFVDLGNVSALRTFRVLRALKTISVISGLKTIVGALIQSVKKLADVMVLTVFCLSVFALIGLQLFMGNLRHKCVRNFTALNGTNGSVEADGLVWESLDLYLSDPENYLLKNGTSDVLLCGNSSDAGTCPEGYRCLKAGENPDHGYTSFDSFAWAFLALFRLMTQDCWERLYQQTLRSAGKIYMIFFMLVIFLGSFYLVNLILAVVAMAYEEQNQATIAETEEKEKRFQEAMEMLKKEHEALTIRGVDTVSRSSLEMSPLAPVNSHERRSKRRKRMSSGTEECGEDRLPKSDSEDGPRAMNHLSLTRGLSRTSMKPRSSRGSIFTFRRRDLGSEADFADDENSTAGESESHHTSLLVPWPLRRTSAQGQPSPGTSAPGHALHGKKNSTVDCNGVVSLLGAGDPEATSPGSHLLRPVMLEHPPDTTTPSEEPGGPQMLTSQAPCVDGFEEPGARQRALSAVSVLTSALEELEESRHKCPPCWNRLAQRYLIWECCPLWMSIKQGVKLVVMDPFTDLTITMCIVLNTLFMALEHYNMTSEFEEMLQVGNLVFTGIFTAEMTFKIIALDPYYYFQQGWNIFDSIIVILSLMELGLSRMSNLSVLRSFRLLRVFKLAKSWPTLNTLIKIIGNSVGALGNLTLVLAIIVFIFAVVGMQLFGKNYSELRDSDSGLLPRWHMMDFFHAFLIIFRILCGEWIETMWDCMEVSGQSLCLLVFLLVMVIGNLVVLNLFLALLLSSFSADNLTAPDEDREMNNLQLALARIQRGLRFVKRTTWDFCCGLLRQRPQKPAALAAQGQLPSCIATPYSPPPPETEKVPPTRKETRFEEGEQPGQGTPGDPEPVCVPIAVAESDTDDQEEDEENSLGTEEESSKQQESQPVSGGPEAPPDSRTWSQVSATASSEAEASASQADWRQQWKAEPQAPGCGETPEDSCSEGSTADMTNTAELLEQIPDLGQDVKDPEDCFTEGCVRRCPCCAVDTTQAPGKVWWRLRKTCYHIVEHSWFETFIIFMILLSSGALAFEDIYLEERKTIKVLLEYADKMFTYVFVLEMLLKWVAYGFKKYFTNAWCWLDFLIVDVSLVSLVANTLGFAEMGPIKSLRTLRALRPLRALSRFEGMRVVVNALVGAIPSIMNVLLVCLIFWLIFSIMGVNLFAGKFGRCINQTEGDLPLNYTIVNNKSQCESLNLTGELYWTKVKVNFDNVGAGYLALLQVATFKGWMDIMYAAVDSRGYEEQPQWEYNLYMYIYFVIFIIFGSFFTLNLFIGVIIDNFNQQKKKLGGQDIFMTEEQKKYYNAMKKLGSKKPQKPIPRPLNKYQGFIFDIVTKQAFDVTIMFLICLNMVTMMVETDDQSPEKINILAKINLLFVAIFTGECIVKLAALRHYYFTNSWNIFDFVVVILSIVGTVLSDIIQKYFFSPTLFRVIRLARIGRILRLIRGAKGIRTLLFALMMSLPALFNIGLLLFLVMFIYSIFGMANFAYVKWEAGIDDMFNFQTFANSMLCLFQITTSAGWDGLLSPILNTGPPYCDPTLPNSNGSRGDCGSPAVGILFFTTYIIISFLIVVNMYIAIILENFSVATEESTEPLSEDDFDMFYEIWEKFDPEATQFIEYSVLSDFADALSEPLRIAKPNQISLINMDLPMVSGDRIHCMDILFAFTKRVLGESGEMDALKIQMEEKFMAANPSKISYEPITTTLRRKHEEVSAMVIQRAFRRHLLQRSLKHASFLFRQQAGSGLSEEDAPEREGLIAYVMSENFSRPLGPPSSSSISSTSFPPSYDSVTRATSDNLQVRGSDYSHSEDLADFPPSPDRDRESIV
Series [11] can be described thus: Half life in rhesus monkey at 1 mg/kg, po or 0.5 mg/kg, iv by LC-MS/MS method. The conditions noted are these: in vivo. The class given is ADME, organism-based, Macaca mulatta.
Series [12] is filed under the species Homo sapiens. The series can be described thus: Selectivity index, ratio of IC50 for human CYP11B1 to IC50 for human CYP11B2. In outline:
(§3)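 Human CYP11B2 and CYP11B1 inhibition was tested in cell-based assays. Selectivity was taken as the hCYP11B1 IC50 divided by the hCYP11B2 IC50.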

The test system of another series is V79. The description is as §2. In kind it is cell-based. The conditions noted are these: Macaca mulatta.
For series [13], the target named is Voltage-dependent L-type calcium channel subunit alpha-1C (Homo sapiens, UniProt Q13936). The series can be described thus: Block of Cav1.2 ion channel in functional assay (unknown origin).
Sequence of Voltage-dependent L-type calcium channel subunit alpha-1C (Q13936 whole entry): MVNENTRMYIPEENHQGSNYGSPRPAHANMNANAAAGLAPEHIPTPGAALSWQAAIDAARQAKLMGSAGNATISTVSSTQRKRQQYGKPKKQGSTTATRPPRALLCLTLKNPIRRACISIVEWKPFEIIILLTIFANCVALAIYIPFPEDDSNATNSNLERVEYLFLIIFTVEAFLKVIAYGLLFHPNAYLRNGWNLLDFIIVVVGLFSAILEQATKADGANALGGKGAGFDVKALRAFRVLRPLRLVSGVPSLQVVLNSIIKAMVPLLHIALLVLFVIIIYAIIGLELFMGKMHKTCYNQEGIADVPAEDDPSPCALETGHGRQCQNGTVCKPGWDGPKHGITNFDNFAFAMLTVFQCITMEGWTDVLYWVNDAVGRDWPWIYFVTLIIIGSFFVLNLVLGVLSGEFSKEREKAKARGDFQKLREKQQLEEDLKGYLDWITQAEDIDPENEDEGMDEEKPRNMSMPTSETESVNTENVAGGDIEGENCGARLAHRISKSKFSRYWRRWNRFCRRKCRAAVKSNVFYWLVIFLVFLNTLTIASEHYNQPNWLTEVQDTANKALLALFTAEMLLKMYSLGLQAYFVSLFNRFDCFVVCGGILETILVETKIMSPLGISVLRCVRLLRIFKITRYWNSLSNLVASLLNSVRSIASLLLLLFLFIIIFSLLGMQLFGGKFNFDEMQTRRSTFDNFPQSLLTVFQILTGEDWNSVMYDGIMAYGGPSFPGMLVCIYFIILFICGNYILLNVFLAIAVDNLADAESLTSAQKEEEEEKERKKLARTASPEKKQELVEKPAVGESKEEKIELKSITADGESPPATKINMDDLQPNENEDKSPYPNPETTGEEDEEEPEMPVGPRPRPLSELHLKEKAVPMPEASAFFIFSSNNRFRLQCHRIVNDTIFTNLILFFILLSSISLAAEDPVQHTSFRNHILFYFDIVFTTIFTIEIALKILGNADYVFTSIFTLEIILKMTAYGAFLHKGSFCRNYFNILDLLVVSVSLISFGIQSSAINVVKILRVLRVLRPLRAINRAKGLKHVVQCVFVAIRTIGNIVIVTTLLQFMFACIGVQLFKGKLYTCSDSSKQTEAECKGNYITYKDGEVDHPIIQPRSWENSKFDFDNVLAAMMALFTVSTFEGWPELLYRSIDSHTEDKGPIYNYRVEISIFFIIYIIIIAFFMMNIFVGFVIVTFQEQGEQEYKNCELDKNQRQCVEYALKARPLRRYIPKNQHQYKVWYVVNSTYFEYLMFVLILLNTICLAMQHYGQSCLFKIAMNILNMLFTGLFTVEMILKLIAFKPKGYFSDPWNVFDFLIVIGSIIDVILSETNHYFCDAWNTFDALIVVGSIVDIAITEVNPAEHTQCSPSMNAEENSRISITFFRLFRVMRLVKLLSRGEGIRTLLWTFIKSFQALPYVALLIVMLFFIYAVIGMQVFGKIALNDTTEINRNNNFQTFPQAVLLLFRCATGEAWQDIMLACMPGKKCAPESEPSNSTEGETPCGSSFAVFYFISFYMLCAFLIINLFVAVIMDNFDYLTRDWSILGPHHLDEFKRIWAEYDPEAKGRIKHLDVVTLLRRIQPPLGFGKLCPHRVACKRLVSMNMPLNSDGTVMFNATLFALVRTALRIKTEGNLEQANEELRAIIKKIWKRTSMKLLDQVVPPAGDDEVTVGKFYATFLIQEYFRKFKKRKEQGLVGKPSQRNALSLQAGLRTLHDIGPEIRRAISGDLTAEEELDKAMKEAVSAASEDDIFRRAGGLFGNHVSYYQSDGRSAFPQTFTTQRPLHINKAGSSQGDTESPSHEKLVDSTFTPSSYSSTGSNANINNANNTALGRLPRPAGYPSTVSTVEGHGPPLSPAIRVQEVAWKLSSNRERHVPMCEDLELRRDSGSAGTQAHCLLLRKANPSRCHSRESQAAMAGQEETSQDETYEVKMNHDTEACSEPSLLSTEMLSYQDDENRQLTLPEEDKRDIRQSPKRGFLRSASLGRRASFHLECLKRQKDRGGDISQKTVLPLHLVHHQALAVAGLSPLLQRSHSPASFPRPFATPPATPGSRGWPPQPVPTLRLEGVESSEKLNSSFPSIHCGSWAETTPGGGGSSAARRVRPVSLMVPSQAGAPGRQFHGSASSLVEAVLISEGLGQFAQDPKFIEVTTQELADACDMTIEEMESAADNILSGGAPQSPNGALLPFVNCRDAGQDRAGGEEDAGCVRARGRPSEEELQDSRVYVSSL
The target of series [14] is T1, Cytochrome P450 11B2, mitochondrial (Homo sapiens, UniProt P19099).
T1 sequence (P19099 whole entry): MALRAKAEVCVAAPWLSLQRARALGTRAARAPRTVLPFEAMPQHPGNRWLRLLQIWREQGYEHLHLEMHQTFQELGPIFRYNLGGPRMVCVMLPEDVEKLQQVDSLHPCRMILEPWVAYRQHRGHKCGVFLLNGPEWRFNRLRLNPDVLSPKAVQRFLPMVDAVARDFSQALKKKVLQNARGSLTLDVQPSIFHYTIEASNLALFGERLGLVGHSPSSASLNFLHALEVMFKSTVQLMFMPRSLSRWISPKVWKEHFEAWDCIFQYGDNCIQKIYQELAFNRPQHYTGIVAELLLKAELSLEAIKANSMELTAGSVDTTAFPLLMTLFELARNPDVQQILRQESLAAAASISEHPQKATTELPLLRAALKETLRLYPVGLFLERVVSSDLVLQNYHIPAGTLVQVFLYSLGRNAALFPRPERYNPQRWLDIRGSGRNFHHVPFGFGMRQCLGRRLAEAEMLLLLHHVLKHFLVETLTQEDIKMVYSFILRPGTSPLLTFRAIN
The series can be described thus: Inhibition of human CYP11B2 expressed in V79 cells incubated for 1 hr before 11-deoxycorticosterone substrate addition by HTRF-based assay. In kind it is cell-based. Summed up: as §3

The target of series [15] is T2, Cytochrome P450 11B1, mitochondrial (Homo sapiens, UniProt P15538).
T2 sequence (P15538 whole entry): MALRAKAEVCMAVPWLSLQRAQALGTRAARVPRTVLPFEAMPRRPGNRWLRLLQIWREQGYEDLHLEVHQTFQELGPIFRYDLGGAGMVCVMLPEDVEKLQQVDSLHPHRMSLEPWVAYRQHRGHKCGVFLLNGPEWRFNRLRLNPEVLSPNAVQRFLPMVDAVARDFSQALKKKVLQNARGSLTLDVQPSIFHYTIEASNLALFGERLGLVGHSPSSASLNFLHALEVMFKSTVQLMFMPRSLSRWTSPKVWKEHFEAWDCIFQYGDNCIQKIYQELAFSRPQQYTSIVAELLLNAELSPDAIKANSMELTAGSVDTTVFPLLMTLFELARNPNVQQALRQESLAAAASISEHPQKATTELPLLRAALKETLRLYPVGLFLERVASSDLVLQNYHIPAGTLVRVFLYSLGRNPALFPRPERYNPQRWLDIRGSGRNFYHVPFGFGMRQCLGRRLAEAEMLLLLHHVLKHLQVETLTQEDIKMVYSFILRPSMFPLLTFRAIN
The series can be described thus: Inhibition of human CYP11B1 expressed in V79 cells incubated for 1 hr before 11-deoxycortisol substrate addition by HTRF-based assay. The class given is cell-based. In outline: as §3

For series [16], the species on record is Homo sapiens. The series can be described thus: Selectivity index, ratio of IC50 for CYP19 (unknown origin) to IC50 for human CYP11B2.

What is called inhibition in vivo is the drop in the measured response relative to a control, in per cent. As a reminder, the IC50 is the concentration that gives 50% inhibition. A word on the half-life: it is the time needed for the level to fall by half in the phase considered.

Activity calls are given as the source filed them.

Turning to `CC(C)(O)c1cncc(-c2nc3ccc(F)cc3n2C2CC2)c1` [MSD-CYP11B2], the result with Rhesus monkey [1] was inactive. In the series with Rhesus monkey [2], the inhibition entry was “Dose-dependent effect”. In addition, in the series with Rhesus monkey [3], the inhibition in vivo at 0.3 mg/kg worked out at 95%. Further, the figures for the IC50 in series [4] and in series [9] were 0.3 nM and 41 nM, respectively. Further, the inhibition result with Rhesus monkey [5] and with Rhesus monkey [6] was “inactive” throughout. The “inhibition (INH)” value against Cytochrome P450 2C9 is recorded as “Not Active”. Also, the “Cp(f)” value with Rhesus monkey [7] was determined as 27 nM; in the series with Rhesus monkey [8] it was 12 nM.
`Fc1cncc(-c2nc3cc(F)c(F)cc3n2C2CC2)c1`: the half-inhibitory concentration (IC50) was > 30000 nM in [10], > 30000 nM in series [13], 4.7 nM in series [14] and 435 nM in series [15]. Moreover, in series [11], the half-life was 7.4 h. Moreover, the Ratio IC50 turned out to be 93 in the series filed under Homo sapiens [12] and 500 in the series listed under Homo sapiens [16]. The inhibition entry in the series on V79 was “Active”. Further, the “inhibition (INH)” value on Cytochrome P450 2C9 was “Not Active”.
